Activity calls are given as the source filed them. No cut-off for these calls is given here. Bounds are passed on as bounds.

For one assay, the system named is SK-BR-3. In words: Cytotoxicity against human SKBR3 cells by diphenylamine DNA assay. In kind it is functional, cell-based.
Conditions: not given
As for `CC(C)c1ccc(COc2cc([N+](=O)[O-])ccc2N(C)S(C)(=O)=O)cc1`, the outcome was Active. With `Cc1ccc(C)c(COc2cc([N+](=O)[O-])ccc2N(C)S(C)(=O)=O)c1`, the outcome was Active.

Another assay deals with T1, Aromatase (Homo sapiens, UniProt P11511).
T1 sequence (P11511 whole entry): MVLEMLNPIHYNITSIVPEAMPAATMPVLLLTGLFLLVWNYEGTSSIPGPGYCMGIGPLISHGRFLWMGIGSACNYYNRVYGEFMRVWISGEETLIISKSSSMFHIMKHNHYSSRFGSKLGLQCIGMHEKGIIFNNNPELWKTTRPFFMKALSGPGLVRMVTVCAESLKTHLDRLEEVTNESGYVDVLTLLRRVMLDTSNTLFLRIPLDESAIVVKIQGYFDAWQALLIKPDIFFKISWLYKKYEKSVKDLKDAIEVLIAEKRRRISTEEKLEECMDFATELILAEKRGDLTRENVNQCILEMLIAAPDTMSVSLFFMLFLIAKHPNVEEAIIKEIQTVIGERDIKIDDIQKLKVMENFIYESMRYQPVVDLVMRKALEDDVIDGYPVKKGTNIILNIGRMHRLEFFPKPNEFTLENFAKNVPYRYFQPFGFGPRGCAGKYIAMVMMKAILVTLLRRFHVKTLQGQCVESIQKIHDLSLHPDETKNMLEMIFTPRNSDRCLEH
Description: Inhibition of aromatase in human SKBR3 cells by tritiated water release assay. In kind it is cell-based. As to conditions: sk-br-3. The essentials: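 Subconfluent SK-BR-3 cells were switched to defined DMEM/F12 (human albumin, transferrin, insulin) and treated 24 h at five concentrations in triplicate (0.1% DMSO vehicle). They were then incubated 3 h with 100 nM [1β-3H]-androstenedione. TCA-precipitated medium was chloroform-extracted and charcoal-treated, and 3H2O counted as pmol/h/10^6 cells, normalized by DNA assay. IC50 was taken from sigmoidal dose–response fits.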
For the compound `CS(=O)(=O)Nc1ccc([N+](=O)[O-])cc1OCc1ccc([N+](=O)[O-])cc1`, the IC50 (commonly the concentration at which inhibition is half-maximal) amounted to 400 nM. The compound `CN(c1ccc([N+](=O)[O-])cc1OCCc1ccccc1)S(C)(=O)=O` registered an IC50 of 520 nM. Compound `O=C(Nc1ccc([N+](=O)[O-])cc1OCc1ccccc1)c1ccc2ccccc2c1` had an IC50 of more than 25000 nM. The same measure, in the same setting: the same measure for `CCCCCCCCCOc1cc([N+](=O)[O-])ccc1N(C)S(C)(=O)=O`: 3960 nM. `CN(c1ccc(NC(=O)C2CCCCC2)cc1OCc1ccccc1)S(C)(=O)=O` came in with an IC50 of 250 nM. Same read-out and setting: the same measure for `CN(c1ccc([N+](=O)[O-])cc1OC1CCCCC1)S(C)(=O)=O`: 470 nM. `O=C(Nc1ccc([N+](=O)[O-])cc1OCc1ccccc1)c1ccc(-c2ccccc2)cc1` yielded an IC50 of more than 25000 nM. Turning to `CCCOc1cc([N+](=O)[O-])ccc1N(C)S(C)(=O)=O`, half-maximal inhibition (IC50) required 760 nM. Still for that read-out and setting: the same measure for `CS(=O)(=O)Nc1ccc([N+](=O)[O-])cc1OCc1ccccc1`: 2140 nM. `CCC(CC)Oc1cc([N+](=O)[O-])ccc1NS(C)(=O)=O` had an IC50 of 300 nM. The compound `CS(=O)(=O)Nc1ccc([N+](=O)[O-])cc1OCc1ccc(F)cc1` displayed an IC50 of 580 nM. The same measure, in the same setting: the same measure for `CCCCCCCCCOc1cc([N+](=O)[O-])ccc1NS(C)(=O)=O`: 910 nM; for `CN(c1ccc([N+](=O)[O-])cc1OCc1cccc2ccccc12)S(C)(=O)=O`: 1170 nM.

`Cc1ccc(S(=O)(=O)Nc2ccc([N+](=O)[O-])cc2OCc2ccccc2)cc1` returned an IC50 of 17400 nM.

Consider `CS(=O)(=O)Nc1ccc([N+](=O)[O-])cc1OCc1ccc(Br)cc1`, for which inhibition was half-maximal at 5850 nM (IC50).

The compound `Cc1ccc(COc2cc([N+](=O)[O-])ccc2N(C)S(C)(=O)=O)cc1` came in with an IC50 of 2330 nM. The compound `CN(c1ccc(NC(=O)c2ccc(C#N)cc2)cc1OCc1ccccc1)S(C)(=O)=O` showed an IC50 of 440 nM. On to `CC(C)Oc1cc([N+](=O)[O-])ccc1NS(C)(=O)=O`, for which the IC50 was 5870 nM.

Turning to `CS(=O)(=O)Nc1ccc([N+](=O)[O-])cc1OCc1ccc2ccccc2c1`, the IC50 is 2170 nM. `CS(=O)(=O)Nc1ccc([N+](=O)[O-])cc1OCC1CCCCC1` yielded an IC50 of 1210 nM. Take `O=C(Nc1ccc([N+](=O)[O-])cc1OCc1ccccc1)c1ccc(Cl)c(Cl)c1`: the IC50 is more than 25000 nM. Regarding `CN(c1ccc([N+](=O)[O-])cc1OCc1ccc2ccccc2c1)S(C)(=O)=O`, the midpoint of inhibition, the IC50, lay at 2680 nM.

In the case of `CC(=O)Nc1ccc(N(C)S(C)(=O)=O)c(OCc2ccccc2)c1`, inhibition was half-maximal at 16700 nM (IC50). The compound `O=C(Nc1ccc([N+](=O)[O-])cc1OCc1ccccc1)c1ccc([N+](=O)[O-])cc1` yielded an IC50 of more than 25000 nM. Still for that read-out and setting: as for `CN(c1ccc([N+](=O)[O-])cc1OCc1ccc(F)cc1)S(C)(=O)=O`, the figure is 1780 nM. The same measure, in the same setting: as for `CS(=O)(=O)Nc1ccc([N+](=O)[O-])cc1OC1CCCCC1` [NS-398], the figure is 680 nM; as for `O=C(Nc1ccc([N+](=O)[O-])cc1OCc1ccccc1)C1CCCCC1`, more than 25000 nM; as for `CN(c1ccc([N+](=O)[O-])cc1OCc1ccc([N+](=O)[O-])cc1)S(C)(=O)=O`, 490 nM. On the same count and under the same terms, the same measure for `CN(c1ccc(NC(=O)c2ccc3ccccc3c2)cc1OCc1ccccc1)S(C)(=O)=O`: 1070 nM; for `CS(=O)(=O)Nc1ccc([N+](=O)[O-])cc1OCc1ccc(Cl)cc1`: 290 nM. `COc1ccc(COc2cc([N+](=O)[O-])ccc2NS(C)(=O)=O)cc1` returned an IC50 of 7820 nM. Take `CS(=O)(=O)Nc1ccc([N+](=O)[O-])cc1OCc1ccccc1-c1ccccc1`: the IC50 came out at 260 nM.

For `CN(c1ccc(NC(=O)c2ccc(-c3ccccc3)cc2)cc1OCc1ccccc1)S(C)(=O)=O`, the concentration for half-maximal inhibition (IC50) amounted to 120 nM. Still for that read-out and setting: as for `O=C(Nc1ccc([N+](=O)[O-])cc1OCc1ccccc1)c1ccc(Cl)c([N+](=O)[O-])c1`, the figure is more than 25000 nM; as for `CN(c1ccc([N+](=O)[O-])cc1OCc1ccc(-c2ccccc2)cc1)S(C)(=O)=O`, 650 nM.

Turning to `CN(c1ccc([N+](=O)[O-])cc1OCc1ccc(Br)cc1)S(C)(=O)=O`, 330 nM corresponded to half-maximal inhibition (IC50).

Turning to `Cc1ccc(COc2cc([N+](=O)[O-])ccc2NS(C)(=O)=O)cc1`, the IC50 turned out to be 1750 nM.

Take `COc1ccc(COc2cc([N+](=O)[O-])ccc2N(C)S(C)(=O)=O)cc1`: the midpoint of inhibition, the IC50, lay at 470 nM. As to `CN(c1ccc(NC(=O)c2ccc(Cl)c([N+](=O)[O-])c2)cc1OCc1ccccc1)S(C)(=O)=O`, the IC50 was found to be 690 nM. For `CCCCCCOc1cc([N+](=O)[O-])ccc1N(C)S(C)(=O)=O`, the IC50 was 4490 nM. On the same count and under the same terms, as for `O=[N+]([O-])c1ccc(S(=O)(=O)Nc2ccc([N+](=O)[O-])cc2OCc2ccccc2)cc1`, the figure is 2170 nM; as for `CN(c1ccc(NC(=O)c2ccccc2)cc1OCc1ccccc1)S(C)(=O)=O`, 1770 nM. In turn, `CN(c1ccc([N+](=O)[O-])cc1OCC1CCCCC1)S(C)(=O)=O` returned an IC50 of 960 nM. `CN(c1ccc(N)cc1OCc1ccccc1)S(C)(=O)=O` displayed a half-maximal inhibitory concentration (IC50) of 1100 nM. On to `CC(C)c1ccc(COc2cc([N+](=O)[O-])ccc2NS(C)(=O)=O)cc1`, for which the IC50 worked out at 7450 nM. In turn, `CN(c1ccc(NC(=O)c2ccc(Cl)c(Cl)c2)cc1OCc1ccccc1)S(C)(=O)=O` had an IC50 of 690 nM. `CCC(CC)Oc1cc([N+](=O)[O-])ccc1N(C)S(C)(=O)=O` gave a half-maximal inhibitory concentration (IC50) of 230 nM. The same measure, in the same setting: as for `CN(c1ccc([N+](=O)[O-])cc1OCc1ccc(Cl)cc1)S(C)(=O)=O`, the figure is 2400 nM; as for `CC(C)Oc1cc([N+](=O)[O-])ccc1N(C)S(C)(=O)=O`, 2810 nM. The compound `CCCCCCOc1cc([N+](=O)[O-])ccc1NS(C)(=O)=O` showed an IC50 of 2670 nM.

Turning to `CS(=O)(=O)Nc1ccc([N+](=O)[O-])cc1OCCc1ccccc1`, the IC50 came to 230 nM. Same read-out and setting: the same measure for `Cc1ccc(C)c(COc2cc([N+](=O)[O-])ccc2NS(C)(=O)=O)c1`: 370 nM; for `O=C(Nc1ccc([N+](=O)[O-])cc1OCc1ccccc1)c1cccc([N+](=O)[O-])c1`: more than 25000 nM; for `CS(=O)(=O)Nc1ccc([N+](=O)[O-])cc1OC1CCCC1`: 870 nM. On the same count and under the same terms, as for `CN(c1ccc([N+](=O)[O-])cc1OC1CCCC1)S(C)(=O)=O`, the figure is 440 nM; as for `CN(c1ccc([N+](=O)[O-])cc1OCc1ccccc1-c1ccccc1)S(C)(=O)=O`, 330 nM. Same read-out and setting: the same measure for `CN(c1ccc([N+](=O)[O-])cc1OCc1ccccc1)S(C)(=O)=O`: 810 nM; for `CCCOc1cc([N+](=O)[O-])ccc1NS(C)(=O)=O`: 2510 nM; for `CC(=O)Nc1ccc([N+](=O)[O-])cc1OCc1ccccc1`: 1180 nM.

`CS(=O)(=O)Nc1ccc([N+](=O)[O-])cc1OCc1ccc(-c2ccccc2)cc1` yielded an IC50 of 850 nM.

On to `N#Cc1ccc(C(=O)Nc2ccc([N+](=O)[O-])cc2OCc2ccccc2)cc1`, for which the IC50 was more than 25000 nM. The compound `CS(=O)(=O)Nc1ccc([N+](=O)[O-])cc1OCc1cccc2ccccc12` returned an IC50 of 5740 nM. In the case of `O=C(Nc1ccc([N+](=O)[O-])cc1OCc1ccccc1)c1ccccc1`, the half-maximal inhibitory concentration (IC50) is more than 25000 nM.

(Values after ChEMBL document CHEMBL1143195, “Novel sulfonanilide analogs decrease aromatase activity in breast cancer cells: synthesis, biological evaluation, and ligand-based pharmacophore identification” (J Med Chem, 2008).)
